Calls of active or inactive are those of the source. The rule behind the calls is not given here.

Data set [1] has as its system HT-29. As to the kind of experiment: Cytotoxicity against human HT-29 cells assessed as phosphorylation of CHK1 on S296 at 200 nM by Western blotting analysis. It is filed as functional, cell-based. Put shortly: (§1)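 HT29 colon cells treated with gemcitabine with or without inhibitor. Protein expression was read by western blotting with 50μg protein per lane.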
Data set [2] concerns HT-29. As to the kind of experiment: Cytotoxicity against human HT-29 cells assessed as phosphorylation of CHK1 on S280 at 200 nM by Western blotting analysis. In kind it is functional, cell-based. Put shortly:
as §1
A general note: Immunoblotting shows a protein as a band on a membrane.

The subject of data set [3] is HT-29. The data set is described as follows: Cytotoxicity against human HT-29 cells assessed as phosphorylation of CHK1 on S317 at 200 nM by Western blotting analysis. It is filed as functional, cell-based. Put shortly:
as §1

Data set [4] concerns HT-29. As to the kind of experiment: Induction of cell cycle arrest in human HT-29 cells assessed as phosphorylation of CDK1 on pY15 at 200 nM by Western blotting analysis. In kind it is functional, cell-based. Put shortly:
as §1

Data set [5] relates to Mus musculus. As to the kind of experiment: In vivo inhibition of CHK1 in CRTac:Ncr-Fox1 mouse xenografted with human HT-29 cells assessed as increased phosphorylation of CHK1 on S296 at 100 mg/kg, iv administered for 24 hrs by Western blotting analysis. In kind it is functional, organism-based. A digest of the protocol: (§2)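 HT29 s.c. xenografts in female athymic nude mice. Single gemcitabine dose 100mg/kg i.v. on day 0, then one inhibitor dose 50 or 100mg/kg p.o. (DPTW vehicle) 24h later. Tumors taken 24h after the last dose, western blotted, and signals quantified by normalizing to GAPDH.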
A general note: A xenograft is tissue or cells of one species grown in another, often human tumour cells in immunodeficient mice.

Data set [6] concerns Mus musculus. As to the kind of experiment: In vivo inhibition of CHK1 in CRTac:Ncr-Fox1 mouse xenografted with human HT-29 cells assessed as increased phosphorylation of CHK1 on S317 at 100 mg/kg, iv administered for 24 hrs by Western blotting analysis. In kind it is functional, organism-based. Put shortly: as §2
In data set [7] the test system is Mus musculus. The data set is described as follows: In vivo inhibition of CHK1 in CRTac:Ncr-Fox1 mouse xenografted with human HT-29 cells assessed as increased phosphorylation of CDK1 on Y15 at 100 mg/kg, iv administered for 24 hrs by Western blotting analysis. It is filed as functional, organism-based. A digest of the protocol:
as §2

Data set [8] relates to HT-29. As to the kind of experiment: Antitumor activity against human HT-29 cells xenografted in CRTac:Ncr-Fox1 mouse assessed as tumor growth delay at 100 mg/kg, iv (reference value: […] +/- 5.2 days). In kind it is functional.
The test system of data set [9] is HT-29. As to the kind of experiment: Antitumor activity against human HT-29 cells xenografted in CRTac:Ncr-Fox1 mouse assessed as tumor growth delay at 100 mg/kg, iv (reference value: 8.4 +/- 1.6 days). In kind it is functional.
In data set [10] the test system is HT-29. The data set is described as follows: Antitumor activity against human HT-29 cells xenografted in CRTac:Ncr-Fox1 mouse assessed as tumor growth delay at 100 mg/kg, iv (reference value: 7.2 +/- 1.8 days). In kind it is functional.
Data set [11] relates to Calu-6. The data set is described as follows: Antitumor activity against human Calu-6 cells xenografted in CRTac:Ncr-Fox1 mouse assessed as tumor growth delay time at 100 mg/kg, iv in presence of carboplatin (reference value: 6.4 +/- 2.5 days). It is filed as functional.
Data set [12] can be described thus: Toxicity in CRTac:Ncr-Fox1 mouse xenografted with human HT-29 cells assessed as body weight at 200 mg/kg, iv administered for 16 days relative to control. In kind it is organism-based. The settings on record: in vivo, 384 h, time 16 day.
Data set [13] is described as follows: Toxicity in CRTac:Ncr-Fox1 mouse xenografted with human SW620 cells assessed as body weight at 100 mg/kg, iv administered for 9 days relative to control. It is filed as organism-based, SW-620. The conditions noted are these: in vivo, 216 h, time 9 day.
The subject of data set [14] is Mus musculus. The data set is described as follows: Effect on CHK1 in CRTac:Ncr-Fox1 athymic mouse xenografted with human Calu-6 cells assessed as phosphorylation of CHK1 at S296 at 100 mg/kg, iv in presence of carboplatin by Western blotting analysis. It is filed as functional, organism-based. Put shortly:
(§3)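 Female CRTac:Ncr-Fox1(nu) athymic mice carried s.c. Calu6 xenografts. Tumors were taken 6h after the last inhibitor dose, lysed in CHAPS buffer, and immunoblotted with GAPDH as loading control.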

The subject of data set [15] is Mus musculus. As to the kind of experiment: Effect on CHK1 in CRTac:Ncr-Fox1 athymic mouse xenografted with human Calu-6 cells assessed as phosphorylation of CHK1 at S317 at 100 mg/kg, iv in presence of carboplatin by Western blotting analysis. It is filed as functional, organism-based. Put shortly:
as §3

The subject of data set [16] is Mus musculus. The data set is described as follows: Effect on CHK1 in CRTac:Ncr-Fox1 athymic mouse xenografted with human Calu-6 cells assessed as phosphorylation of CHK1 at S345 at 100 mg/kg, iv in presence of carboplatin by Western blotting analysis. It is filed as functional, organism-based. Put shortly: as §3
For data set [17], the system named is HT-29. The data set is described as follows: Cytotoxicity against human HT-29 cells assessed as phosphorylation of CHK1 on S345 at 200 nM by Western blotting analysis. It is filed as functional, cell-based. A digest of the protocol:
as §1

As for `Nc1ccn([C@@H]2O[C@H](CO)[C@@H](O)C2(F)F)c(=O)n1` [GEMCITABINE], the outcome in [1], in [2], in data set [3], in [4], in data set [5] and in data set [6] was Active. Besides, the outcome in data set [7], in data set [14], in [15], in [16] and in [17] was Active. In addition, the Time in data set [8] was 0.3 days; in data set [9] it was 2.6 days; in [10], 2.9 days; in data set [11], 0.7 days. Moreover, the residual activity (as a rule, the activity still measured, relative to the control) was found to be 94.2% in data set [12] and 95.7% in [13].

Values taken from ChEMBL document CHEMBL5653622 (Oncotarget, 2016).
